According to ChEMBL document CHEMBL1144120, “In vitro evaluation of antifungal properties of phenylpropanoids and related compounds acting against dermatophytes” (1999):
Converted amounts (≈) assume the structure as drawn. The source made the active and inactive calls. The calls are words filed in the database; no cut-off is given here.

Key:
Microsporum canis [1] = experiment: Antifungal activity against Microsporum canis C 112 by agar dilution method; format: functional
Outline: (§1)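 Dermatophytes were tested by agar dilution on Sabouraud chloramphenicol agar in 96-well plates. DMSO stock solutions were serially two-fold diluted into the medium to give final concentrations of 0.10–50 µg/mL, with DMSO not exceeding 2%. Each well received 5 µL of spore suspension.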

Nannizzia gypsea [2] = experiment: Antifungal activity against Microsporum gypseum C 115 by agar dilution method; format: functional; outline: as §1
[3] = tested on: Trichophyton mentagrophytes; experiment: Antifungal activity against Trichophyton mentagrophytes ATCC 9972 up to 50 ug/mL by agar dilution method; format: functional, organism-based; outline: as §1
Microsporum canis [4] = experiment: Antifungal activity against Microsporum canis C 112 up to 50 ug/mL by agar dilution method; format: functional, organism-based; outline: as §1
Epidermophyton floccosum [5] = experiment: Antifungal activity against Epidermophyton floccosum C 114 by agar dilution method; format: functional; outline: as §1
Nannizzia gypsea [6] = experiment: Antifungal activity against Microsporum gypseum C 115 up to 50 ug/mL by agar dilution method; format: functional, organism-based; outline: as §1
Cryptococcus neoformans = experiment: Antifungal activity against Cryptococcus neoformans ATCC 32264 by agar dilution method; format: functional, organism-based
Outline: (§2)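 Sabouraud chloramphenicol agar dilution in 96-well plates. Strains were grown on Sabouraud chloramphenicol agar slants for 48 h at 30 °C and suspended in sterile distilled water, adjusted to 10^6 viable cells/mL. DMSO stocks were serially two-fold diluted into the agar to give 0.10–50 µg/mL, with DMSO ≤2% final. 5 µL inoculum per well; incubated 24, 48 or 72 h at 30 °C per control growth; MIC recorded.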

Trichophyton rubrum [7] = experiment: Antifungal activity against Trichophyton rubrum C 113 up to 50 ug/mL by agar dilution method; format: functional, organism-based; outline: as §1
Aspergillus flavus = experiment: Antifungal activity against Aspergillus flavus ATCC 9170 by agar dilution method; format: functional, organism-based; outline: as §2
Aspergillus fumigatus = experiment: Antifungal activity against Aspergillus fumigatus ATCC 26934 by agar dilution method; format: functional, organism-based; outline: as §2
Saccharomyces cerevisiae = experiment: Antifungal activity against Saccharomyces cerevisiae ATCC 9763 by agar dilution method; format: functional, organism-based; outline: as §2
[8] = tested on: Trichophyton mentagrophytes; experiment: Antifungal activity against Trichophyton mentagrophytes ATCC by agar dilution method; format: functional; outline: as §1
Trichophyton rubrum [9] = experiment: Antifungal activity against Trichophyton rubrum C 113 by agar dilution method; format: functional; outline: as §1
Candida albicans = experiment: Antifungal activity against Candida albicans ATCC 10231 by agar dilution method; format: functional, organism-based; outline: as §2
Aspergillus niger = experiment: Antifungal activity against Aspergillus niger ATCC 9029 by agar dilution method; format: functional, organism-based; outline: as §2
Epidermophyton floccosum [10] = experiment: Antifungal activity against Epidermophyton floccosum C 114 up to 50 ug/mL by agar dilution method; format: functional, organism-based; outline: as §1

| Structure (SMILES) | MIC (Microsporum canis [1]) | MIC (Nannizzia gypsea [2]) | Activity [3] | Activity (Microsporum canis [4]) | MIC (Epidermophyton floccosum [5]) | Activity (Nannizzia gypsea [6]) | Activity (Cryptococcus neoformans) | Activity (Trichophyton rubrum [7]) | Activity (Aspergillus flavus) | Activity (Aspergillus fumigatus) | Activity (Saccharomyces cerevisiae) | MIC [8] | MIC (Trichophyton rubrum [9]) | Activity (Candida albicans) | Activity (Aspergillus niger) | Activity (Epidermophyton floccosum [10]) |
| --- | --- | --- | --- | --- | --- | --- | --- | --- | --- | --- | --- | --- | --- | --- | --- | --- |
| CCC(=O)c1ccc(OC)cc1 | > 50 µg/mL | > 50 µg/mL | inactive | inactive | > 50 µg/mL | inactive | inactive | inactive | inactive | inactive | inactive | > 50 µg/mL | > 50 µg/mL | inactive | inactive | inactive |
| CCC(O)c1ccc2c(c1)OCO2 (configuration not stated) | > 50 µg/mL | > 50 µg/mL | inactive | inactive | > 50 µg/mL | inactive | inactive | inactive | inactive | inactive | inactive | > 50 µg/mL | > 50 µg/mL | inactive | inactive | inactive |
| CC(Cl)C(=O)c1ccc2c(c1)OCO2 (configuration not stated) | 12.5 µg/mL (≈ 58.8 µM) | 12.5 µg/mL (≈ 58.8 µM) | inactive | inactive | 6.25 µg/mL (≈ 29.4 µM) | inactive | inactive | inactive | inactive | inactive | inactive | 25 µg/mL (≈ 118 µM) | 10 µg/mL (≈ 47 µM) | inactive | inactive | inactive |
| CCC(O)c1ccc2ccccc2c1 (configuration not stated) | 50 µg/mL (≈ 268 µM) | 40 µg/mL (≈ 215 µM) | inactive | inactive | 40 µg/mL (≈ 215 µM) | inactive | inactive | inactive | inactive | inactive | inactive | 25 µg/mL (≈ 134 µM) | 40 µg/mL (≈ 215 µM) | inactive | inactive | inactive |
| c1ccc2c(c1)ccc1ccccc12 [PHENANTHRENE] | > 50 µg/mL | > 50 µg/mL | – | – | > 50 µg/mL | – | inactive | – | inactive | inactive | inactive | > 50 µg/mL | > 50 µg/mL | inactive | inactive | – |
| CCC(=O)c1cc2ccccc2c2ccccc12 | 3 µg/mL (≈ 12.8 µM) | 6.25 µg/mL (≈ 26.7 µM) | – | – | 20 µg/mL (≈ 85.4 µM) | – | inactive | – | inactive | inactive | inactive | 3 µg/mL (≈ 12.8 µM) | 6.25 µg/mL (≈ 26.7 µM) | inactive | inactive | – |
| C=CCc1ccc(O)c(OC)c1 [EUGENOL] | > 50 µg/mL | > 50 µg/mL | inactive | inactive | > 50 µg/mL | inactive | inactive | inactive | inactive | inactive | inactive | > 50 µg/mL | > 50 µg/mL | inactive | inactive | inactive |
| CC(Br)C(=O)c1ccc2c(c1)OCO2 (configuration not stated) | 3.12 µg/mL (≈ 12.1 µM) | 25 µg/mL (≈ 97.2 µM) | inactive | – | 6.25 µg/mL (≈ 24.3 µM) | – | inactive | – | inactive | inactive | inactive | 20 µg/mL (≈ 77.8 µM) | 12.5 µg/mL (≈ 48.6 µM) | inactive | inactive | – |
| CCC(=O)c1cc(OC)c(OC)c(OC)c1 | > 50 µg/mL | > 50 µg/mL | inactive | inactive | > 50 µg/mL | inactive | inactive | inactive | inactive | inactive | inactive | > 50 µg/mL | > 50 µg/mL | inactive | inactive | inactive |
| CC(C)C(O)c1ccc2ccccc2c1 (configuration not stated) | 25 µg/mL (≈ 125 µM) | 25 µg/mL (≈ 125 µM) | – | – | 25 µg/mL (≈ 125 µM) | – | inactive | inactive | inactive | inactive | inactive | 12.5 µg/mL (≈ 62.4 µM) | 12.5 µg/mL (≈ 62.4 µM) | inactive | inactive | – |
| CC(Cl)C(=O)c1cc2ccccc2c2ccccc12 (configuration not stated) | 3 µg/mL (≈ 11.2 µM) | 10 µg/mL (≈ 37.2 µM) | inactive | – | 15 µg/mL (≈ 55.8 µM) | inactive | inactive | inactive | inactive | inactive | inactive | 3 µg/mL (≈ 11.2 µM) | 1.5 µg/mL (≈ 5.58 µM) | inactive | inactive | inactive |
| CC(=O)N1CCN(c2ccc(OCC3COC(Cn4ccnc4)(c4ccc(Cl)cc4Cl)O3)cc2)CC1 (configuration not stated) [KETOCONAZOLE] | 15 µg/mL (≈ 28.2 µM) | 6.25 µg/mL (≈ 11.8 µM) | – | – | 25 µg/mL (≈ 47 µM) | – | inactive | – | inactive | inactive | inactive | 12.5 µg/mL (≈ 23.5 µM) | 15 µg/mL (≈ 28.2 µM) | inactive | inactive | – |
| CC(Br)C(=O)C1CCCCC1 (configuration not stated) | > 50 µg/mL | > 50 µg/mL | – | – | > 50 µg/mL | – | inactive | – | inactive | inactive | inactive | 50 µg/mL (≈ 228 µM) | > 50 µg/mL | inactive | inactive | – |
| CC(C)C(O)c1cc2ccccc2c2ccccc12 (configuration not stated) | 6.25 µg/mL (≈ 25 µM) | 6.25 µg/mL (≈ 25 µM) | – | – | 10 µg/mL (≈ 39.9 µM) | – | inactive | – | inactive | inactive | inactive | 6.25 µg/mL (≈ 25 µM) | 10 µg/mL (≈ 39.9 µM) | inactive | inactive | – |
| COc1ccc(C(=O)C(C)Br)cc1OC (configuration not stated) | 12.5 µg/mL (≈ 45.8 µM) | 40 µg/mL (≈ 146 µM) | inactive | – | 3 µg/mL (≈ 11 µM) | – | inactive | inactive | inactive | inactive | inactive | 25 µg/mL (≈ 91.5 µM) | > 50 µg/mL | inactive | inactive | – |
| COc1cc(C(=O)C(C)Br)cc(OC)c1OC (configuration not stated) | 15 µg/mL (≈ 49.5 µM) | 50 µg/mL (≈ 165 µM) | inactive | – | 8 µg/mL (≈ 26.4 µM) | inactive | inactive | inactive | inactive | inactive | inactive | 12.5 µg/mL (≈ 41.2 µM) | > 50 µg/mL | inactive | inactive | – |
| C[C@@H]1[C@H](O)[C@@H](C)/C=C/C=C/C=C/C=C/C=C/C=C/C=C/[C@H](O[C@@H]2O[C@H](C)[C@@H](O)[C@H](N)[C@@H]2O)C[C@@H]2O[C@](O)(C[C@@H](O)C[C@@H](O)[C@H](O)CC[C@@H](O)C[C@@H](O)CC(=O)O[C@H]1C)C[C@H](O)[C@H]2C(=O)O [AMPHOTERICIN B] | > 50 µg/mL | 6.25 µg/mL (≈ 6.76 µM) | – | – | 0.3 µg/mL (≈ 0.325 µM) | – | inactive | – | inactive | inactive | inactive | 6.25 µg/mL (≈ 6.76 µM) | 25 µg/mL (≈ 27.1 µM) | inactive | inactive | – |
| c1ccc2ccccc2c1 [NAPHTHALENE] | > 50 µg/mL | > 50 µg/mL | – | – | > 50 µg/mL | – | inactive | – | inactive | inactive | inactive | > 50 µg/mL | > 50 µg/mL | inactive | inactive | – |
| COc1ccc(C(=O)C(C)Cl)cc1OC (configuration not stated) | 3.12 µg/mL (≈ 13.6 µM) | 12.5 µg/mL (≈ 54.7 µM) | inactive | – | 0.15 µg/mL (≈ 0.656 µM) | – | inactive | – | inactive | inactive | inactive | 12.5 µg/mL (≈ 54.7 µM) | 10 µg/mL (≈ 43.7 µM) | inactive | inactive | – |
| CC(C)C(=O)c1cc2ccccc2c2ccccc12 | 20 µg/mL (≈ 80.5 µM) | 20 µg/mL (≈ 80.5 µM) | – | – | 20 µg/mL (≈ 80.5 µM) | – | inactive | – | inactive | inactive | inactive | 6.25 µg/mL (≈ 25.2 µM) | 20 µg/mL (≈ 80.5 µM) | inactive | inactive | – |
